Calls of active or inactive are those of the source.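 The calls were made as follows, unless noted: active = fluorescence slope after compound addition differing from the mean of all screened samples at 99.7% confidence, in either direction; inactive = the rest.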
What was measured:
[1] = inhibitors of TNFa-induced NFkB p65 translocation, primary screen, imaging, HUVEC, MLSMR starter and 10KST1 sets (AID 438;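 active = inhibition above 20% together with a positive visual image hit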;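 also: compound added about 3h40 before a 20 min TNFalpha stimulation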;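 as to inhibition: signal is the nuclear over cytoplasmic p65 intensity ratio per well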); settings: HUVEC TNFa-induced p65 nuclear translocation; cell count: measured here: nuclei count (cytotoxicity indicator), at 2.08 µM; inhibition: at 2 µM, stronger effect = higher value, 0% TNFa-plus-vehicle, 100% no-TNFa wells
[2] = inhibitors of mutant huntingtin aggregation, primary screen, imaging, exon1htt(103Q)mCFP cells, high-content imaging (AID 483;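 active = visual image review flags a hit and inhibition of aggregation exceeds 20%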;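 also: compound exposure lasted 3 days before fixation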;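 as to nuclei count: percent of the per-plate median nuclei count of sample wells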); settings: exon1htt(103Q)mCFP cell line, aggregate imaging, at 2 µM; inhibition of aggregation: stronger effect = higher value; nuclei count: measured here: cell count, toxicity
[3] = inhibitors of E-selectin induction by TNFa, primary screen, imaging, HUVEC, immunofluorescence, MLSMR starter and 10KST1 sets (AID 487;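 active = visually confirmed hit in the image check and inhibition above 20%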;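 as to inhibition: signal is fraction of cell area covered by stained E-selectin grains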;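 as to nuclei count: 100% = median nuclei count of all wells on the same plate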); settings: HUVEC TNFalpha-induced E-selectin immunofluorescence imaging, at 2 µM; inhibition: stronger effect = higher value; nuclei count: measured here: cell number, toxicity
[4] = target: Voltage-gated potassium channel subunit beta-2 (Rattus norvegicus) (UniProt P62483); assay: KvBeta enzyme negative modulators, primary screen, biochemical, NADPH fluorescence (AID 622;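 active = fluorescence slope higher than the sample average by over 3 SD, cut at about -0.22 in these data, passing the limit was not always enough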;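 also: slope of raw intensity against log time taken from 70 to 1610 s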); settings: recombinant KvBeta, 4-cyanobenzaldehyde reduction, at 10 µM, stronger effect = higher value
Sequence of Voltage-gated potassium channel subunit beta-2 (Rattus norvegicus) (P62483 whole entry, looked up): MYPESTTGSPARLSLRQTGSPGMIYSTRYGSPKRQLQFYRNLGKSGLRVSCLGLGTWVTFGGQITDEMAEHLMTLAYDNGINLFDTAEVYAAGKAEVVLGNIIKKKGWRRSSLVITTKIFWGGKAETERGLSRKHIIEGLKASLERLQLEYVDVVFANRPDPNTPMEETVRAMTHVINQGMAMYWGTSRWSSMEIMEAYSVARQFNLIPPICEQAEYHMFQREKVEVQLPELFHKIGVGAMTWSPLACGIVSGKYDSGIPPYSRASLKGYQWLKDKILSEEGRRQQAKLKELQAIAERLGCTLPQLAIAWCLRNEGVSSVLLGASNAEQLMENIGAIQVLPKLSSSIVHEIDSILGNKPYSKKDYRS

[5] = target: Voltage-gated potassium channel subunit beta-2 (Rattus norvegicus) (UniProt P62483); assay: KvBeta positive modulators, primary screen, biochemical, NADPH fluorescence (AID 623;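 active = NADPH fluorescence slope more negative than the mean of all samples by about 3 SD, 99.7% confidence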;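 also: fluorescence intensity change per second fitted from 20 to 320 s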); settings: Recombinant KvBeta, NADPH fluorescence decrease slope, 10 min; at 10 µM; stronger effect = lower value
[6] = target: Alpha-2C adrenergic receptor (Homo sapiens) (UniProt P18825); assay: modulators of alpha2C/GIRK thallium flux, primary screen, cell-based, HEK293 alpha2C/GIRK1/2 (AID 624); settings: thallium flux BTC fluorescence, at 10 µM, actives lie on both sides;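 also: slope of fluorescence ratio to pre-addition baseline per second over 15 to 24 s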
Sequence of Alpha-2C adrenergic receptor (Homo sapiens) (P18825 whole entry, looked up): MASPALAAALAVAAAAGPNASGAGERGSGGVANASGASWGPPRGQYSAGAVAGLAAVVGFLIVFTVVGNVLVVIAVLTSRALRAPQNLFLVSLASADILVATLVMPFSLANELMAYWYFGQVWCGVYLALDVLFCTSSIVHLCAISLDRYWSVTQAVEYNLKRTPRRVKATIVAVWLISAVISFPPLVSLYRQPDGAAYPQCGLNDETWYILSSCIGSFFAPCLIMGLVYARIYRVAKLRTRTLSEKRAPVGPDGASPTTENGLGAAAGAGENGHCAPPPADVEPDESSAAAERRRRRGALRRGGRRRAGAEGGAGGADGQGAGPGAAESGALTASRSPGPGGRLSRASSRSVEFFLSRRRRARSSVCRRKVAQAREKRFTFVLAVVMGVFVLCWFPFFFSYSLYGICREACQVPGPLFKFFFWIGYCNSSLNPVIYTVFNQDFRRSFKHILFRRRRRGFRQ

[7] = inhibitors of larval lipid processing in zebrafish, primary screen, whole organism, PED6 fluorescence, gall bladder and intestine (AID 686;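 active = a full or partial loss of lipid-probe fluorescence in the fish gall bladder, intestine or both, judged by eye; inactive = no fluorescence loss, or compound toxic to the fish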;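 also: larvae 5 to 7 days old with five fish per well; signal comes from phospholipase A2 cleavage of quenched PED6 carried via bile; overnight exposure to compound and PED6 before scoring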); settings: Zebrafish larvae PED6 lipid processing, fluorescence scoring; screened at 20 µM (by protocol)
In short: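 system = live zebrafish larvae aged 5-7 days, whole organism | probe or stimulus = ingested quenched lipid PED6 at 100 nM | doses = 20 µM single dose | timing = overnight exposure | detection = fluorescence microscopy with visual scoring of gall bladder and intestine | read-out = visual per-well fluorescence inhibition score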

[8] = inhibitors of Sendai virus-induced IRF3 signaling, primary screen, TLR/RLR signaling modifier project, cell-based, Sendai virus stimulus, luciferase, 10K MLSCN set (AID 602276;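 active = inhibition at or above 50% at 10 µM; inactive = inhibition below 50%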;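 also: firefly luciferase from ISG56 promoter only with Renilla not read in this screen; 0% = Sendai virus plus DMSO and 100% = medium plus DMSO without virus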); settings: HEK293 RL24 IRF3 luciferase reporter, at 10 µM, stronger effect = higher value
[9] = inhibitors of poly I:C-induced TLR3 signaling, primary screen, cell-based, poly I:C stimulus, luciferase, 10K MLSCN set (AID 602277;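 active = inhibition of the reporter signal at or above 50%; inactive = inhibition below 50%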); settings: HEK293-TLR3 RL24 IRF3 luciferase reporter, at 10 µM, stronger effect = higher value

| SMILES | cell count [1] | inhibition [1] | inhibition of aggregation [2] | nuclei count [2] [%] | inhibition [3] | nuclei count [3] [%] | fluorescence slope [4] | NADPH fluorescence slope [5] | slope [6] | outcome [7] | inhibition [8] | inhibition [9] |
| --- | --- | --- | --- | --- | --- | --- | --- | --- | --- | --- | --- | --- |
| O=C(COC(=O)CCOc1ccccc1)Nc1ccc(Cl)cn1 | 723 | 5.7% (inactive) | -12.2% (inactive) | 101 | 35.5% (inactive) | 88.1 | -0.489 (inactive) | -1.8e-05 (inactive) | 0.00492 (inactive) | inactive | 5.25% (inactive) | 8.02% (inactive) |
| COC(=O)C1=C(C)Nc2ncnn2C1c1ccco1 (configuration not stated) | 303 | -4.2% (inactive) | -6.6% (inactive) | 100 | 5.2% (inactive) | 93.9 | -0.432 (inactive) | -6e-05 (inactive) | 0.00405 (inactive) | inactive | 15.5% (inactive) | 16.5% (inactive) |
| O=C(CSc1nc2ccccc2o1)N1CCN(C(=O)c2ccco2)CC1 | 595 | -11.5% (inactive) | 9.6% (inactive) | 102 | -19.5% (inactive) | 99.6 | -0.376 (inactive) | -5.7e-05 (inactive) | 0.00634 (inactive) | inactive | 3.77% (inactive) | 3.76% (inactive) |
| Cc1nc2ccccc2nc1OCC(=O)Nc1cc(C(F)(F)F)ccc1N1CCOCC1 | 410 | -5.6% (inactive) | 19.2% (inactive) | 85.4 | 80.7% (active) | 113 | -0.429 (inactive) | -3e-05 (inactive) | 0.00495 (inactive) | inactive | 12.4% (inactive) | 8.99% (inactive) |
| COC(=O)c1cccc(NC(=O)CN2CCN(Cc3ccccc3)CC2)c1 | 382 | -6.1% (inactive) | -15.3% (inactive) | 124 | -28.9% (inactive) | 121 | -0.372 (inactive) | -9.8e-07 (inactive) | 0.0056 (inactive) | inactive | 12.8% (inactive) | 14.9% (inactive) |
| COc1ccc(/C=N/n2c(SC)nnc2-c2ccccc2)cc1C | 384 | -0.9% (inactive) | 6.2% (inactive) | 103 | -68.1% (inactive) | 117 | -0.384 (inactive) | -2e-05 (inactive) | 0.00536 (inactive) | inactive | 2.46% (inactive) | -2.96% (inactive) |
| CCCC(OC(=O)CN1C(=O)COc2ccccc21)C(=O)NC1CCCC1 (configuration not stated) | 637 | 5.5% (inactive) | 1.5% (inactive) | 129 | -88% (inactive) | 106 | -0.434 (inactive) | -1.6e-05 (inactive) | 0.00522 (inactive) | inactive | 20.6% (inactive) | 23.6% (inactive) |
| O=C(CN1CCN(Cc2ccccc2)CC1)NCC1COc2ccccc2O1 (configuration not stated) | 531 | -6.7% (inactive) | -7% (inactive) | 95.7 | -17.6% (inactive) | 94.9 | -0.356 (inactive) | -7.8e-05 (inactive) | 0.00497 (inactive) | inactive | 12.2% (inactive) | 98.2% (active) |
| Cc1ccc(-c2nn[nH]n2)cc1 | 334 | -7.1% (inactive) | -16.2% (inactive) | 117 | -4.4% (inactive) | 123 | -0.474 (inactive) | -3.8e-05 (inactive) | 0.00429 (inactive) | inactive | 4.2% (inactive) | 10.7% (inactive) |
| CCCn1c(SCC(=O)NC(=O)NCc2ccco2)n[nH]c1=O | 424 | 3.7% (inactive) | -7.6% (inactive) | 73.3 | -178% (inactive) | 117 | -0.39 (inactive) | -3.4e-05 (inactive) | 0.00519 (inactive) | inactive | 2.79% (inactive) | 15.3% (inactive) |
| COc1ccccc1-n1nnnc1SCc1cc2c(cc1Br)OCO2 | 319 | -4.5% (inactive) | -1.1% (inactive) | 90.3 | -168% (inactive) | 130 | -0.437 (inactive) | -4.6e-05 (inactive) | 0.00645 (inactive) | inactive | 19.6% (inactive) | 22.9% (inactive) |

From PubChem BioAssay
